From ChEMBL document CHEMBL4513216, “Probing the Open Global Health Chemical Diversity Library for Multistage-Active Starting Points for Next-Generation Antimalarials” (ACS Infect Dis, 2020)

assay: Toxicity liver stage against HepG2, at 10uM; assay type: cell-based; set-up: test concentration 10 uM, cell line HepG2-A16-CD81EGFP; conditions: human, HepG2-A16-CD81EGFP cells; read-out: INHIBITION
Outline: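 Uninfected HepG2-A16-CD81EGFP cells, 3 × 10^3 per well, 1536-well, plated on prespotted compound at 10 μM final, parasite-free screening media added to match infected plates; puromycin 10 μM positive, DMSO 0.5% negative; run in parallel with 48 h PbLuc assay at 37 °C, 5% CO2; viability by CellTiter-Glo luminescence, normalized to controls.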

Point of comparison: `CN1[C@H](CO)C[C@H](CNCc2ccc(CO)o2)[C@@H]1c1ccccc1F`, cytotoxicity at 10 µM -9.37%. Against it:
- COc1ccc(-c2noc([C@@H]3C[C@@H](O)CN3C3CCN(C)CC3)n2)cc1 — higher, -1.16%
- CC(C)NC(=O)c1nc2c(s1)CCCN2C(C)C — lower, -143%
- Cc1nc(CN2CCOC3(CCCN(c4nccs4)C3)C2)cs1 (stereo not given) — higher, 16.3%
- Cc1csc(CN2CC[C@H]3C[C@@H](c4noc(C)n4)O[C@@H]3C2)n1 — higher, -1.2%
- CS(=O)(=O)NC[C@]12COC[C@H]1CN(C(=O)c1ncccn1)C2 — higher, 4.9%
- CN(C)Cc1nn(C)c2c1CN(S(=O)(=O)c1ccccc1F)C2 — higher, 5.6%
- CC/N=c1\nc(NCC)nc2n1C(O)(Nc1cccc(Cl)c1Cl)CS2 (stereo not given) — higher, 14.1%
- O=C(c1cc(Br)ccc1-n1cnnn1)N1CCCC1 — higher, -9.24%
- O=C(CCc1ccc2c(c1)CCO2)Nc1nnn[nH]1 — higher, 0.301%
- Cn1cnnc1SCc1cc2c(cc1Cl)OCO2 — higher, 7.03%
- CC(C)c1nnc2ccc(N3CCCC(C(=O)Nc4nccs4)C3)nn12 (stereo not given) — higher, 3.86%
- COc1ccc(Nc2nc3c(C)nn(C)c3c(=O)n2C)c(C)c1 — higher, -6.06%
- Cn1nc(C(=O)N2CCSCC2)cc1NC(=O)c1ccco1 — higher, 1.11%
- COc1ccc2nc(NC(=O)c3c(C(=O)O)cnn3C)sc2c1 — higher, 7.19%
- CN(C)c1nccnc1C1CCN(C(=O)C2(C)CCCCN2C)CC1 (stereo not given) — higher, 10%
- CCC(CN1CCCC1)NC(=O)C1(c2ccc(F)cc2)CC1 (stereo not given) — higher, -1.76%
- CC(C)(C)CC(=O)N1CSCC1C(=O)NC1=NCCS1 (stereo not given) — higher, 17.9%
- CC(C)(C)NC(=O)CNc1ncc(Br)cn1 — higher, 2.96%
- CC(O)CN(Cc1cccc(C(N)=O)c1)c1ccccc1 (stereo not given) — higher, 10.1%
- CNS(=O)(=O)C1CCN(c2cc(C(C)C)nc(C(C)C)n2)C1 (stereo not given) — higher, -3.33%
- CC(=O)N(C)CC(=O)NC(C)c1ccc(OCCC(C)C)cc1 (stereo not given) — higher, 8.59%
- Cc1nn(C)c(C)c1C(=O)N1CCN(C(=O)CCC2CCCCC2)CC1 — higher, -5.47%
- Cc1occc1C(=O)NCC(O)c1ccc(Cl)s1 (stereo not given) — lower, -16.4%
- COc1ccc(Oc2ncccc2NC(=O)N2CCOCC2C)cc1 (stereo not given) — higher, -2.43%
- CC(NC(=O)N1CCc2ccccc2C1)c1nncn1C (stereo not given) — higher, -6.98%
- CC(C)(C)NC(=O)Cn1nc(C2CC2)cc(C(F)(F)F)c1=O — lower, -13.9%
- Cc1cc(C)n(-c2cncc(NCCNS(C)(=O)=O)n2)n1 — higher, -3.98%
- COCCN(CCC#N)S(=O)(=O)c1cc(F)cc(F)c1 — higher, -3.32%
- CC(C)c1ncc(C(=O)N2CCOCC2CC(=O)c2ccco2)s1 (stereo not given) — higher, 5.08%
- Cc1cc(CNCc2c(C(C)C)nn(C)c2N2CCOCC2)no1 — higher, 16.5%
- CC(=O)N1Cc2ccccc2C[C@H]1C(=O)Nc1ccccn1 — higher, -3.09%
- CN(Cc1nc(-c2cccnc2)no1)C(=O)c1cnc2n1CCCC2 — higher, 6.32%
- CCN(CC)CCNC(=O)C(C)OCC(F)(F)F (stereo not given) — higher, 4.23%
- CCc1nc(C)ncc1C(=O)N1CC(=O)N(C)c2ccccc21 — higher, 6.62%
- CC(C)COC(C)C(=O)N1CCC(C)CC1 (stereo not given) — higher, 2.95%
- COc1ccc(-c2ccc(C(=O)NS(C)(=O)=O)c(F)c2)c(F)c1 — higher, 0.512%
- O=C(C[S+]([O-])C1CCCC1)NCCOc1cccc(Cl)c1 (stereo not given) — lower, -143%
- COc1ccc(-n2ccc(CNCc3ccc(OC)c(O)c3)n2)cc1 — higher, 0.51%
- CCC1CN(C)c2ccccc2CN1C(=O)c1c[nH]c(=O)cc1C (stereo not given) — higher, 16.1%
- O=C(O)c1c(Cl)ncn1-c1ccccc1 — higher, -2.34%
- COCc1cc(N(Cc2ccsc2)C2CC2)n2ncnc2n1 — higher, -3.75%
- COCCN1CCC(NCc2c(C)nn(C)c2N(C)C)CC1 — higher, -2.11%
- COc1cc(I)c(Cl)cc1C(=O)N(C)CC(C)(C)O — higher, 11.4%
- CCOCCC(=O)N(C)c1ccc(F)c(Cl)c1 — higher, 0.232%
- N#CC1(NC(=O)c2ccc(-c3nc(C4CC4)n[nH]3)cc2)CCC1 — higher, 0.614%
- COC(=O)CN(Cc1ccccc1C)C(=O)C1CCC1 — higher, -3.64%
- CC(C)(C)c1cnc(CN2CCC(NC(=O)CC3CCCC3)CC2)o1 — lower, -15.5%
- CN1CCOC(C(=O)N2CCCC(C)(C)CC2)C1 (stereo not given) — higher, 6.67%
- CC(C)CN1C(=O)C2(CCCC2)NC1c1cn(C)c(=O)n(C)c1=O (stereo not given) — higher, 2.8%
- O=C(O)c1ccc(CCNC(=O)C2(c3ccccc3)CC2)cc1 — higher, 8.29%
- Cn1c(Nc2cn[nH]c2)c(C#N)c(=O)n(C)c1=O — higher, 14.9%
- Cc1cn(-c2ccccc2)nc1NS(=O)(=O)c1cc(C(=O)O)cs1 — lower, -18.9%
- O=C([C@@H]1CCCO1)N1CCn2c(Cn3cccn3)cnc2C1 — lower, -70.1%
- Cc1ccoc1C(=O)N1CCn2cc(CN3CCCC3)nc2C1 — lower, -79.6%
- CCOC(=O)C1(CCOC)CCN(Cc2nccn2CC)CC1 — higher, 6.77%
- C[C@@H]1CN(CCOc2ccc(F)cc2)CC[C@@]1(O)C1CCOCC1 — higher, -7.19%
- Cc1nc2ccccn2c1CN1C[C@@H](CN(C)CCO)[C@@H](CO)C1 — lower, -11.4%
- Cc1ccc(C2(O)CCN(C(=O)CCn3c(C)cccc3=O)CC2)nc1 — higher, -9.02%
- COc1cccc(-c2cc(C(=O)NCCCn3cnnc3)[nH]n2)c1 — higher, 3.45%
- CCCS(=O)(=O)N1CCC2(CCC(=O)N(CCc3ccncc3)C2)CC1 — lower, -11.7%
- COCCCN1CC2(CCN(Cc3ncc[nH]3)CC2)CC1=O — higher, -2.89%
- Cc1ccc2nc(CN3CCCCC3CCn3cccn3)cn2c1 (stereo not given) — higher, 7.31%
- CC(=O)NCCC1CCCCN1S(=O)(=O)c1ccc2ccccc2c1 (stereo not given) — lower, -125%
- NC(=O)COc1ccc(CN2CCC3(CC2)[C@H](O)C[C@@H]3O)cc1Cl — higher, 3.76%
- CCOC(=O)c1cccc(N2CCCC3(CCC(=O)N(C4CC4)C3)C2)n1 (stereo not given) — higher, -1.38%
- CCCN1CCC(CC(=O)NCc2cc(O)ncn2)CC1 — higher, 14.7%
- Cc1ccccc1C(CC(=O)NCc1n[nH]c(N)n1)c1ccccc1 (stereo not given) — higher, 8.8%
- CC(=O)c1ccc(-c2cnn(CC(=O)Nc3cc(C)nn3C)c2)nc1 — higher, -6.93%
- COc1cccc(OC2CN(C(=O)Cn3nc4ccccc4n3)C2)c1 — higher, -6.98%
- CC(C1CCN(Cc2cnn(C)c2C2CC2)CC1)N1CCN(C)CC1 (stereo not given) — lower, -11.9%
- C[C@@H]1CN(C(=O)CCc2nncn2C)CC[C@@]1(O)C1CCC1 — higher, -6.65%
- COCc1ncc(CN2CC[C@@](C)(O)[C@@H](Cc3ccccc3)C2)cn1 — higher, 12.1%
- O=C1CC[C@H]2CN(c3ncc(F)cn3)CC[C@H]2N1CCc1c[nH]cn1 — higher, 3.96%
- Nc1nc2c(c(N3CCCC(c4nnc5ccccn45)C3)n1)CCNC2 (stereo not given) — higher, -3.57%
- CC(C)CC(O)C1CCN(C(=O)c2ccc(C(F)(F)F)nc2O)CC1 (stereo not given) — higher, 2.5%
- OCc1csc(N2CCN(Cc3cccc(F)c3)CC2)n1 — higher, -4.9%
- Cc1nc2nc(C)c3c(=O)n(-c4ccn[nH]4)ccc3n2n1 — higher, 0.87%
- COc1cccc2c1OCC(C(=O)NC1CCN(S(C)(=O)=O)CC1)C2 (stereo not given) — lower, -10.7%
- CN(Cc1nnc(C2CC2)n1C)C1CCN(Cc2ccncc2)C1 (stereo not given) — lower, -10.3%
- CCC(NC(=O)c1ccoc1)c1ccccc1OCC(=O)N1CCCC1 (stereo not given) — higher, -4.31%
- COc1cccc(COCC(=O)N2CCN(S(C)(=O)=O)CC2)c1 — lower, -10.7%
- Cc1cc(NC(=O)NCC(C(C)C)N2CCOCC2)n(C)n1 (stereo not given) — lower, -17.2%
- O=C(CCCc1nnc(-c2ccccc2)o1)N1CCC1 — higher, -3.41%
- Cn1cnnc1C1CCN(C(=O)CCCOc2ccccc2)CC1 — higher, -7.62%
- O=C1CCc2cc(-c3csc(CCN4CCOC4=O)n3)c(F)cc2N1 — higher, 35.2%
- CC(C)COCC(NC(=O)c1ccncc1)c1ccco1 (stereo not given) — lower, -9.53%
- CC(NC(=O)CCOc1ccc(F)cc1)c1nnc2n1CCCCC2 (stereo not given) — higher, -8.71%
- Cc1ccc(C(O)CNCc2c(C(C)C)nn(C)c2N(C)C)cc1 (stereo not given) — lower, -11.8%
- COc1cccc(C(=O)Nc2cc(CC(C)C)nn2C)c1 — lower, -9.42%
- CCn1c(C(=O)N2CCN(C(=O)COC)CC2)cc2ccccc21 — higher, -6.59%
- Cc1nn(C)c(C)c1C1CCCN1C(=O)CCc1cscn1 (stereo not given) — higher, -3.66%
- Cn1ccnc1CN1CCCN(C(=O)c2ccc(Cl)o2)CC1 — higher, -7.03%
- O=C(NCCCn1cncn1)N1CCCC(N2CCCC2)C1 (stereo not given) — higher, -2.66%
- N#Cc1cnn(-c2ccc(C(=O)Nc3ccccn3)cc2)c1N — higher, -9.03%
- O=C1OCCC1N1CCN(C(=O)Cc2c[nH]c3ccccc23)CC1 (stereo not given) — higher, -7.03%
- CC(C)n1c(=O)c2ccccc2n(CCCN(C)C)c1=O — lower, -13.2%
- CCC(CN1CCCCC1)NC(=O)C1(c2cccc(F)c2)CC1 (stereo not given) — higher, 0.689%
- O=C(NCc1ccncc1)c1nc2c(o1)CN(C(=O)c1cccnc1)C2 — higher, 1.21%
- CN1CCC2(CCCN(C(=O)c3cncn3C)C2)CC1 — higher, -0.757%
- O=C(CC1CC1)N1CC[C@H]2[C@@H]1CCC(=O)N2Cc1ccncc1 — higher, -5.15%
- CN(C)CCN1CCOCC2(CCCN(C(=O)Cc3ccccc3)C2)C1 (stereo not given) — higher, 2.14%
- COc1c(C)cc(CNCc2ccnc(N3CCOCC3)c2)cc1C — higher, 11.9%
- CS(=O)(=O)N1CC[C@]2(C[C@@H](Oc3ccccn3)CO2)C1 — lower, -144%
- COC[C@H]1CC[C@@H]2[C@@H](CCN2Cc2ccccn2)O1 — lower, -72.6%
- CC(C)N(C)Cc1nnc2n1CCN(S(=O)(=O)C1CC1)CC2 — higher, -1.13%
- COCCN1CC[C@@H]2CN(Cc3nccn3C)C[C@@H]2C1 — lower, -76.5%
- CC(C)CN1CCC2(CCN(Cc3nccs3)CC2)C1=O — higher, -5.77%
- Cc1cncc(C(=O)N2CC[C@@H]3[C@H]2CCC(=O)N3CCN(C)C)c1 — higher, -4.84%
- CCOCC(=O)N1C[C@H]2CC[C@@H](C1)N(Cc1ccccn1)C2=O — higher, 10.9%
